Tests used:
[1] = Antiproliferative activity against human OCI-Ly2 cells measured after 72 hrs by calcein AM dye-based fluorescence assay; type: functional
Method in brief: (§1)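 Cells exposed in triplicate to six concentrations for 72 h; calcein AM added for 1 h, live-cell fluorescence read at 485/538 nm (ex/em). GI50 taken from dose-response curves.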

HT = assay: Antiproliferative activity against human HT cells measured after 72 hrs by calcein AM dye-based fluorescence assay; type: functional; method in brief: as §1
[2] = target: Cyclin-dependent kinase 2/cyclin E1 (Homo sapiens, UniProt P24941); assay: Inhibition of His-tagged CDK2/Cyclin-E1 (unknown origin) expressed in baculovirus infected Sf9 insect cells using histone H1 as substrate measured in presence of [gamma-33P]ATP; type: cell-based
[3] = Antiproliferative activity against human Mino cells measured after 72 hrs by calcein AM dye-based fluorescence assay; type: functional; method in brief: as §1
[4] = target: Cyclin-dependent kinase 4/cyclin D1 (Homo sapiens, UniProt P11802); assay: Inhibition of recombinant human N-terminal GST-fused CDK4 (S4 to E303 residues)/cyclin D1 (Q4 to I295 residues) expressed in baculovirus infected Sf9 insect cells using RPPTLSPIPHIPR as substrate measured in presence of [gamma-33P]ATP
Method in brief: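 CDK/cyclin complexes tested in triplicate at minimum; IC50 values reported from those replicate determinations.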

CDK9/cyclin T1 = CDK9/cyclin T1 (Homo sapiens, UniProt P50750); assay: Inhibition of recombinant human N-terminal GST-His6-fused CDK9 (M1 to F372 residues)/N-terminal His6-tagged cyclin T1 (M1 to K726 residues) expressed in baculovirus infected Sf9 insect cells using (YSPTSPS)2KK as substrate measured in presence of [gamma-33P]ATP
Sequence of CDK9/cyclin T1 (O60563 whole entry, the tested form may be a part): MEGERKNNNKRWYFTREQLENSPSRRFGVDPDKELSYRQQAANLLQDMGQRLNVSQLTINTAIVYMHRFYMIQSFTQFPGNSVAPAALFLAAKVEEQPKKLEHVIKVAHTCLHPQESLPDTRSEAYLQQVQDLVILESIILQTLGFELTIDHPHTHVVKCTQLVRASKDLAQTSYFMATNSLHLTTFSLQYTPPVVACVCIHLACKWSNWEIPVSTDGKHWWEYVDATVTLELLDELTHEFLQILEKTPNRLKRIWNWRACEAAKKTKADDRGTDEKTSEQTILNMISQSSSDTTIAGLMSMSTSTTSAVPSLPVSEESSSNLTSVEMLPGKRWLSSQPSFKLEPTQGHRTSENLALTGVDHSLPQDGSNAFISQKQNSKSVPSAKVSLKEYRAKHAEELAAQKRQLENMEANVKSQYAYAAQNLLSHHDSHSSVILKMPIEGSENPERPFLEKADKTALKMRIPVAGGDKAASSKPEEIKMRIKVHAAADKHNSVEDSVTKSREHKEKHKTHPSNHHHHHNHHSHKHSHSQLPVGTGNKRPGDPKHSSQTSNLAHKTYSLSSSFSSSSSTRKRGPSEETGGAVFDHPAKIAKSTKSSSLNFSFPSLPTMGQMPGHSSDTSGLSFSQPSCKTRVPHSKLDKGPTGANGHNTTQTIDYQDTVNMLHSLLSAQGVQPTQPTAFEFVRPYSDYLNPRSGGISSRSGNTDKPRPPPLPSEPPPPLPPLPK
Sequence of CDK9/cyclin T1 (P50750 whole entry, the tested form may be a part): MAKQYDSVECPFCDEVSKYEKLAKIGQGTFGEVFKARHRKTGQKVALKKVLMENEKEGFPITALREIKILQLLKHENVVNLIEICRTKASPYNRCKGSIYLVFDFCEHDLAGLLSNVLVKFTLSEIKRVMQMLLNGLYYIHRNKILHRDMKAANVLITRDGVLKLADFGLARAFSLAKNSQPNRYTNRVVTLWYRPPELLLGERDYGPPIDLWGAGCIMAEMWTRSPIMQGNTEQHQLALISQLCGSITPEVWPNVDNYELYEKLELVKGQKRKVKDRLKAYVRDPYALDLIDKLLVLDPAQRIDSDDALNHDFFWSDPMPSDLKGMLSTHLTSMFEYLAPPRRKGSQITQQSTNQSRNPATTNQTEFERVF

Sequence of Cyclin-dependent kinase 4/cyclin D1 (P11802 whole entry, the tested form may be a part): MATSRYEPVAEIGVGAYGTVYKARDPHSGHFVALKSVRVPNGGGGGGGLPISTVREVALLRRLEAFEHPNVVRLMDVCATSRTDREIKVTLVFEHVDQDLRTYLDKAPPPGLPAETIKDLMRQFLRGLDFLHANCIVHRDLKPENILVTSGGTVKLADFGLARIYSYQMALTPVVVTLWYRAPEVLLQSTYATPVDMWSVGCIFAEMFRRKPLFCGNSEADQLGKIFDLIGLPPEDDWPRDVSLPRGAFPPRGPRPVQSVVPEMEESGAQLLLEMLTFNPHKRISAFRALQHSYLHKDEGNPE
Sequence of Cyclin-dependent kinase 4/cyclin D1 (P24385 whole entry, further chain, the tested form may be a part): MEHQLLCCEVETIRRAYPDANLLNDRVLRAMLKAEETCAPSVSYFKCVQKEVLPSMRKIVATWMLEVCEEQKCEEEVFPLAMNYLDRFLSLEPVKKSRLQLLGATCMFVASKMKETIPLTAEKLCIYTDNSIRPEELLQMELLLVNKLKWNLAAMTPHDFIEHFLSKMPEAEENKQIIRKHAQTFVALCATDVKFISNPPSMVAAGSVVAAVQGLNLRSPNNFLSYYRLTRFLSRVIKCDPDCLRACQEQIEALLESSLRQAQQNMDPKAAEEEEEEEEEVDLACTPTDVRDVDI

Row | SMILES | GI50 [1] [nM] | GI50 (HT) [nM] | IC50 [2] [nM] | GI50 [3] [nM] | IC50 [4] [nM] | IC50 (CDK9/cyclin T1) [nM]
1 | CC(C)c1n[nH]c2c(NCc3ccc(-c4ccccn4)cc3)nc(SC[C@H](O)CN)nc12 | 99 | 63 | 11 | 51 |  | 
2 | CC(C)c1n[nH]c2c(NCc3ccc(-c4ccccn4)cc3)nc(SCCO)nc12 | 50 | 48 | 3 | 40 |  | 
3 | CC(C)c1n[nH]c2c(NCc3ccc(-c4ccccn4)cc3)nc(SCCNC(=N)N)nc12 | 812 | 390 | 30 | 390 |  | 
4 | CC(C)c1n[nH]c2c(NCc3ccc(-c4ccccn4)cc3)nc(SCC(O)CN3CCNCC3)nc12 (configuration not stated) | 435 | 332 | 171 | 767 |  | 
5 | CC(C)c1n[nH]c2c(NCc3ccc(-c4ccccn4)cc3)nc(SCCCO)nc12 | 102 | 109 | 21 | 89 |  | 
6 | CC(C)c1n[nH]c2c(NCc3ccc(-c4ccccn4)cc3)nc(SCC(C)(C)O)nc12 | 610 | 507 | 30 | 477 |  | 
7 | CC[C@H](CO)Nc1nc(NCc2ccc(-c3ccccn3)cc2)c2ncn(C(C)C)c2n1 | 307 | 263 |  | 202 | 26100 | 272
8 | CC(C)c1n[nH]c2c(NCc3ccc(-c4ccccn4)cc3)nc(SCCN(C)C)nc12 | 61 | 54 | 77 | 93 |  | 
9 | CCC(CO)Sc1nc(NCc2ccc(-c3ccccn3)cc2)c2[nH]nc(C(C)C)c2n1 (configuration not stated) | 181 | 255 | 150 | 119 |  | 
10 | CC(C)c1n[nH]c2c(NCc3ccc(-c4ccccn4)cc3)nc(SCCNC(N)=O)nc12 | 198 | 240 | 18 | 136 |  | 
11 | CC(C)c1n[nH]c2c(NCc3ccc(-c4ccccn4)cc3)nc(SC3CCCCC3N)nc12 (configuration not stated) | 136 | 139 | 52 | 157 |  | 
12 | CC(=O)NCCSc1nc(NCc2ccc(-c3ccccn3)cc2)c2[nH]nc(C(C)C)c2n1 | 54 | 71 | 41 | 42 |  | 
13 | C=CC(=O)N1CCC[C@@H](n2nc(-c3ccc(Oc4ccccc4)cc3)c3c(N)ncnc32)C1 [IBRUTINIB] | 18900 | 15900 |  | 10700 |  | 
14 | CNCCSc1nc(NCc2ccc(-c3ccccn3)cc2)c2[nH]nc(C(C)C)c2n1 | 92 | 56 | 13 | 40 |  | 
15 | CC(C)c1n[nH]c2c(NCc3ccc(-c4ccccn4)cc3)nc(SCC(O)CN)nc12 (racemic) | 55 | 55 | 31 | 64 |  | 
16 | CC(C)c1n[nH]c2c(NCc3ccc(-c4ccccn4)cc3)nc(SCCn3ccnc3)nc12 | 145 | 155 | 32 | 135 |  | 
17 | CC(C)c1n[nH]c2c(NCc3ccc(-c4ccccn4)cc3)nc(SCC3CNC(=O)O3)nc12 (configuration not stated) | 53 | 80 | 19 | 69 |  | 
18 | CC(C)c1n[nH]c2c(NCc3ccc(-c4ccccn4)cc3)nc(SCC(N)=O)nc12 | 163 | 192 | 27 | 197 |  | 
19 | CC(C)c1n[nH]c2c(NCc3ccc(-c4ccccn4)cc3)nc(SCC(N)CN)nc12 (configuration not stated) | 780 | 480 | 12 | 770 |  | 

Row | SMILES | GI50 [1] [nM] | GI50 (HT) [nM] | IC50 [2] [nM] | GI50 [3] [nM] | IC50 [4] [nM] | IC50 (CDK9/cyclin T1) [nM]
20 | CC(C)c1n[nH]c2c(NCc3ccc(-c4ccccn4)cc3)nc(SCCC(N)=O)nc12 | 84 | 120 | 19 | 81 |  | 
21 | CC(C)c1n[nH]c2c(NCc3ccc(-c4ccccn4)cc3)nc(SCC(O)CN3CCOCC3)nc12 (configuration not stated) | 200 | 200 | 156 | 243 |  | 
22 | CC(C)c1n[nH]c2c(NCc3ccc(-c4ccccn4)cc3)nc(SCCCN(C)C)nc12 | 109 | 105 | 99 | 76 |  | 
23 | C=CCSc1nc(NCc2ccc(-c3ccccn3)cc2)c2[nH]nc(C(C)C)c2n1 | 858 | 1000 | 100 | 923 |  | 
24 | CC(C)c1n[nH]c2c(NCc3ccc(-c4ccccn4)cc3)nc(SCC(O)C(F)(F)F)nc12 (configuration not stated) | 585 | 690 | 132 | 641 |  | 
25 | CSc1nc(NCc2ccc(-c3ccccn3)cc2)c2[nH]nc(C(C)C)c2n1 | 1210 | 783 |  | 1050 |  | 
26 | CC(C)c1n[nH]c2c(NCc3ccc(-c4ccccn4)cc3)nc(SC3CCCC3O)nc12 (configuration not stated) | 373 | 567 | 52 | 450 |  | 
27 | CC(C)c1n[nH]c2c(NCc3ccc(-c4ccccn4)cc3)nc(S)nc12 | 3240 | 2760 | 558 | 2180 |  | 
28 | COCSc1nc(NCc2ccc(-c3ccccn3)cc2)c2[nH]nc(C(C)C)c2n1 | 285 | 340 | 59 | 243 |  | 
29 | CC(C)c1n[nH]c2c(NCc3ccc(-c4ccccn4)cc3)nc(SCC(O)CO)nc12 (configuration not stated) | 22 | 21 | 10 | 10 |  | 
30 | CC(C)c1n[nH]c2c(NCc3ccc(-c4ccccn4)cc3)nc(SC(C)C(C)O)nc12 (configuration not stated) | 141 | 190 | 3 | 160 |  | 
31 | CSCCSc1nc(NCc2ccc(-c3ccccn3)cc2)c2[nH]nc(C(C)C)c2n1 | 668 | 975 | 138 | 773 |  | 
32 | CCC(O)CSc1nc(NCc2ccc(-c3ccccn3)cc2)c2[nH]nc(C(C)C)c2n1 (configuration not stated) | 280 | 273 | 39 | 427 |  | 
33 | CC(C)c1n[nH]c2c(NCc3ccc(-c4ccccn4)cc3)nc(SC(CO)C(C)C)nc12 (configuration not stated) | 1000 | 980 | 77 | 1310 |  | 
34 | CC(C)c1n[nH]c2c(NCc3ccc(-c4ccccn4)cc3)nc(SCCCN)nc12 | 151 | 120 | 22 | 156 |  | 
35 | CC(O)CSc1nc(NCc2ccc(-c3ccccn3)cc2)c2[nH]nc(C(C)C)c2n1 (configuration not stated) | 152 | 62 | 12 | 81 |  | 
36 | CC(C)c1n[nH]c2c(NCc3ccc(-c4ccccn4)cc3)nc(SCC(C)(C)N)nc12 | 100 | 85 | 20 | 64 |  | 
37 | CC(C)c1n[nH]c2c(NCc3ccc(-c4ccccn4)cc3)nc(SC3CCCCC3O)nc12 (configuration not stated) | 680 | 636 | 134 | 530 |  | 
